Laboratory results reported in ChEMBL document CHEMBL5230175, “The war on hTG2: warhead optimization in small molecule human tissue transglutaminase inhibitors” (RSC Med Chem, 2023).

Columns and labels:
[1] = GSH reactivity in aqueous buffer assessed as GSH adduct formation by measuring corrected intrinsic second order rate constant (K2 corrected) by HPLC analysis; assay type: physicochemical
In short: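 GSH stock diluted to final 15 mM in aqueous buffer (pH 8.0 used, 7.4 too slow), reaction started with inhibitor at final 0.5 mM, 2% v/v DMSO. Incubated at 22 °C and aliquots taken over at least 5–6 half-lives. HPLC with UV 214/254 nm tracked adduct growth and inhibitor loss, fitted mono-exponentially to give pseudo-first-order kobs. kobs was divided by [thiol] and then by the thiolate fraction (pKa 8.7) to give kcorr2. Run in duplicate.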

[2] = molecular target: T1, Protein-glutamine gamma-glutamyltransferase E (Homo sapiens) (UniProt Q08188); test: Reversible inhibition of activated human TG3 using peptidic FRET-quenched probe A101 as substrate by fluorescence based assay relative to control; conditions: concentration not given here
T1 sequence (whole entry): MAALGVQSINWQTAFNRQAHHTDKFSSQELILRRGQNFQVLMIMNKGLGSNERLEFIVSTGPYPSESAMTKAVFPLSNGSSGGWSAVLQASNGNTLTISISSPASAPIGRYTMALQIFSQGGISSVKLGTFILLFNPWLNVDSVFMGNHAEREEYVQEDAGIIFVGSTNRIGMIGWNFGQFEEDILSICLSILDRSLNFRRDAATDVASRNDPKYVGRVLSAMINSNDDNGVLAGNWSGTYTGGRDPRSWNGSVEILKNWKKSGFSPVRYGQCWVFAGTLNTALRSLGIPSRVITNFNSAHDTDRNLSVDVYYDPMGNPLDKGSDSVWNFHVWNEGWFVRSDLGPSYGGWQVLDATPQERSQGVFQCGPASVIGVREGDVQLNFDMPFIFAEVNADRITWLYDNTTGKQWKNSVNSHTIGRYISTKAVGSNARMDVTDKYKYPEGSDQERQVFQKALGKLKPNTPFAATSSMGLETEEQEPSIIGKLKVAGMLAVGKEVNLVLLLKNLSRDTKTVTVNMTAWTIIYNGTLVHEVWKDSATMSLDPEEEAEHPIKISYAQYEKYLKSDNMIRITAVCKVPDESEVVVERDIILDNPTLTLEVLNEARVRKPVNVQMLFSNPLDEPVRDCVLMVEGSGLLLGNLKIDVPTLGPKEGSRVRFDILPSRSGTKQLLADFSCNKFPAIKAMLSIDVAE

[3] = molecular target: T2, Protein-glutamine gamma-glutamyltransferase 6 (Homo sapiens) (UniProt O95932); test: Irreversible inhibition of human TG6 using Cbz-Glu-(gamma-p-nitrophenylester)Gly (AL5) as substrate assessed as substrate hydrolysis by measuring observed binding constant incubated for 60 mins by colorimetric assay
T2 sequence (whole entry): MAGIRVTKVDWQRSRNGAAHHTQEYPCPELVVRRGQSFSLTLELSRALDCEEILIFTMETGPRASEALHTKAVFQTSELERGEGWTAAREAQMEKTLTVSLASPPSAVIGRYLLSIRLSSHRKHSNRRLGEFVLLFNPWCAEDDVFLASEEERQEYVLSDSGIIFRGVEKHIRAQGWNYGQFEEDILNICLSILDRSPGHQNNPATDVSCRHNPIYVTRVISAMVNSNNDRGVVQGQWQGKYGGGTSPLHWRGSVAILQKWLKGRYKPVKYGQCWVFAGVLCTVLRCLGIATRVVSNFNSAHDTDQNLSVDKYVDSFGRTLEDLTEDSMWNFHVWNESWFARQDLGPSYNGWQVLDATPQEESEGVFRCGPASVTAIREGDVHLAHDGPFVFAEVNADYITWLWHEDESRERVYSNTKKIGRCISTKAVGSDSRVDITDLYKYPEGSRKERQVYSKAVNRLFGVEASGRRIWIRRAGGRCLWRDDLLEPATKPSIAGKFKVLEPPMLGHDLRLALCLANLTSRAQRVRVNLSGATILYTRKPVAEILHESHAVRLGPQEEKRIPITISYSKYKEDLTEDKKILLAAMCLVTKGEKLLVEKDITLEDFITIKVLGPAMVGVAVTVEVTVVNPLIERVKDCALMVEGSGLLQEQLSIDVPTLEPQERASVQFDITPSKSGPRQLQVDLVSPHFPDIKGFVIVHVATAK

[4] = molecular target: T3, Protein-glutamine gamma-glutamyltransferase (Homo sapiens) (UniProt P21980); test: Inhibition of human recombinant tissue transglutaminase expressed in Escherichia coli using Cbz-Glu-(gamma-p-nitrophenylester)Gly (AL5) as substrate assessed as substrate hydrolysis by measuring Kinact incubated for 20 mins by colorimetric analysis
T3 sequence (whole entry): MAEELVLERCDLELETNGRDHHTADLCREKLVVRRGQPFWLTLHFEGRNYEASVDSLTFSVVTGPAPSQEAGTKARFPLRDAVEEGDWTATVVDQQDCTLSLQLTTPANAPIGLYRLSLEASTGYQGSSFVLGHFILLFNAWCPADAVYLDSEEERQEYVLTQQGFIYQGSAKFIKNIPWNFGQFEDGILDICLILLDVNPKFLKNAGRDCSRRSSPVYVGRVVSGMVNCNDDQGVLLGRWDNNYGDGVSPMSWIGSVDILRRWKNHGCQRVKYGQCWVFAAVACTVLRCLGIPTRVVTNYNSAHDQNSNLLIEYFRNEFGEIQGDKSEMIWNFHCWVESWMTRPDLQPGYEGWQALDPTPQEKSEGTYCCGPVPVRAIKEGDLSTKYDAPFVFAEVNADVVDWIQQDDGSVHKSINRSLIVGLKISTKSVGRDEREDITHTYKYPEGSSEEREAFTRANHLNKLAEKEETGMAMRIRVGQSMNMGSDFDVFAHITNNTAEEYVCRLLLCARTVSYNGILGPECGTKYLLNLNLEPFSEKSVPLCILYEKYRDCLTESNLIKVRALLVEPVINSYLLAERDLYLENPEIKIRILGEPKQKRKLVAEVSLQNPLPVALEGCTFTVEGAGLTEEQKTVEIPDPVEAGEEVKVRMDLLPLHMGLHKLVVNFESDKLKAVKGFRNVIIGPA

[5] = molecular target: T3, Protein-glutamine gamma-glutamyltransferase (Homo sapiens); test: Irreversible inhibition of human recombinant tissue transglutaminase expressed in Escherichia coli using Cbz-Glu-(gamma-p-nitrophenylester)Gly (AL5) as substrate assessed as substrate hydrolysis by measuring Kinact/Ki ratio by linear regression analysis
In short: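 For TG2/AL5 under Kitz–Wilson conditions (100 μM AL5, pH 6.9 MOPS, 25 °C, 405 nm), kinact/KI was taken from simple linear regression of kobs against corrected inhibitor concentration at the lowest inhibitor concentrations.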

[6] = Ratio of Kinact/Ki for inhibition of human tissue transglutaminase assessed as substrate hydrolysis to corrected second order rate constant (K2 corrected) for GSH reactivity in aqueous buffer assessed as GSH adduct formation; assay type: physicochemical
[7] = molecular target: T4, Protein-glutamine gamma-glutamyltransferase (Homo sapiens, UniProt P21980); test: Irreversible inhibition of human recombinant tissue transglutaminase expressed in Escherichia coli using Cbz-Glu-(gamma-p-nitrophenylester)Gly (AL5) as substrate assessed as substrate hydrolysis by measuring KI incubated for 20 mins by colorimetric analysis
T4 sequence (P21980 whole entry): T3 sequence (whole entry)

[8] = molecular target: T3, Protein-glutamine gamma-glutamyltransferase (Homo sapiens); test: Irreversible inhibition of human recombinant tissue transglutaminase expressed in Escherichia coli using Cbz-Glu-(gamma-p-nitrophenylester)Gly (AL5) as substrate assessed as substrate hydrolysis by measuring Kinact/Ki ratio incubated for 20 mins by colorimetric analysis

In the case of `C=CC(=O)NCC(=O)N1CCN(C(=O)C23CC4CC(CC(C4)C2)C3)CC1`, the K [1] is reported as 0.079 10^-3/M/min, the inhibition [2] is reported as 59.1% and the K [3] is reported as 0.02 min⁻¹.
In the case of `O=C(CCl)NCC(=O)N1CCN(C(=O)C23CC4CC(CC(C4)C2)C3)CC1`, the Kinact [4] is reported as 1.23 min⁻¹, the K [1] is reported as 1.48 10^-3/M/min and the Ratio [5] is reported as 4540 10^3/M/min. For the same compound, the inhibition [2] was 41.5%, the Ratio [6] was 5.437 and the Ki [7] was 150 nM. The Ratio [8] was 8050 10^3/M/min.
